In ChEMBL document CHEMBL4680326, “Hit-to-lead optimization on aryloxybenzamide derivative virtual screening hit against SIRT” (Bioorg Med Chem, 2021) one finds inhibition and IC50 data, which are given here for ten molecules.

A word on the inhibition: it is the percentage by which the read-out fell short of the control. Usually IC50 stands for the concentration that inhibits the measured activity by half.

Assay [1] addresses T1, NAD-dependent protein deacetylase sirtuin-1 (Homo sapiens) (UniProt Q96EB6).
T1 sequence (whole entry): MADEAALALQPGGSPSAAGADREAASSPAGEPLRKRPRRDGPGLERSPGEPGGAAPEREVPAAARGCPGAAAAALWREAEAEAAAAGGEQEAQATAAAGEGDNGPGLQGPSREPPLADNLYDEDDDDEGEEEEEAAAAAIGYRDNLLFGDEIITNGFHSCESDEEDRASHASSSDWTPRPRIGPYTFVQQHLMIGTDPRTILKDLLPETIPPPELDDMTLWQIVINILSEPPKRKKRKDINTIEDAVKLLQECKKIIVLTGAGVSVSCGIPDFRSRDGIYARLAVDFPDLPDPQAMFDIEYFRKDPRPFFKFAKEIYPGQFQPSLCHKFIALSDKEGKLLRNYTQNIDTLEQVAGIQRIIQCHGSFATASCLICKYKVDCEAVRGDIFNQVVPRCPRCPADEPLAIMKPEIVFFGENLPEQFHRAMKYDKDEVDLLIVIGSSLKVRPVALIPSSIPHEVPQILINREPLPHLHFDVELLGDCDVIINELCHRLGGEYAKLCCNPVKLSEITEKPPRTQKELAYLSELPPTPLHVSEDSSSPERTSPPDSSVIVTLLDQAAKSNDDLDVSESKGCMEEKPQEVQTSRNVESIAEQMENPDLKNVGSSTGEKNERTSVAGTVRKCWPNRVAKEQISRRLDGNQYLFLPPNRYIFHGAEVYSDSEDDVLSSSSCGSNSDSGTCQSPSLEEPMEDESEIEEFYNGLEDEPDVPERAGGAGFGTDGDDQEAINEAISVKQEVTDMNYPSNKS
In words: Inhibition of recombinant N-terminal tagged human SIRT1 expressed in Escherichia coli at 100 uM using Fluor De Lys SIRT1 as substrate preincubated for 30 mins followed by substrate addition and measured after 1 hr in presence of NAD+ by fluorescence assay relative to control. The conditions noted are these: time 90.0 min. The procedure, abridged:
(§1)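 Human recombinant SIRT enzyme and compound (1% v/v final DMSO) in SIRT assay buffer were preincubated at 37 °C for 30 min. NAD⁺ and Fluor de Lys deacetylase substrate were then added. Fluorescence was read at excitation 360 nm, emission 460 nm. % inhibition was taken from inhibited wells relative to control wells.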

Assay [2] concerns MCF7. In words: Cytotoxicity against human MCF7 cells assessed as reduction in cell viability measured after 48 hrs by MTT assay. The conditions noted are these: MCF7, 48 h. In kind it is functional, cell-based. In a few lines: (§2)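 MCF-7 cells were grown in DMEM with 10% FBS and 1% penicillin–streptomycin to 70% confluency. 180 µl of a 5 × 10⁴ cells/ml suspension was seeded per well and held 24 h at 37 °C in 5% CO₂. Cells were exposed to 1, 10, 25, 50, 100 or 200 µM, then treated with MTT (5 mg/ml) for 4 h and read at 540 nm. Untreated cells served as control. Done in triplicate; IC50 from linear regression of concentration vs % viable cells.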
Background: Tetrazolium dyes change colour on reduction, which living cells bring about.

Assay [3] has as its system MCF7. Briefly: Cytotoxicity against human MCF7 cells assessed as reduction in cell viability measured after 72 hrs by MTT assay. The conditions noted are these: MCF7, 72 h. It is filed as functional, cell-based. The procedure, abridged: as §2
Assay [4] concerns the target T2, NAD-dependent protein deacetylase sirtuin-2 (Homo sapiens) (UniProt Q8IXJ6).
T2 sequence (whole entry): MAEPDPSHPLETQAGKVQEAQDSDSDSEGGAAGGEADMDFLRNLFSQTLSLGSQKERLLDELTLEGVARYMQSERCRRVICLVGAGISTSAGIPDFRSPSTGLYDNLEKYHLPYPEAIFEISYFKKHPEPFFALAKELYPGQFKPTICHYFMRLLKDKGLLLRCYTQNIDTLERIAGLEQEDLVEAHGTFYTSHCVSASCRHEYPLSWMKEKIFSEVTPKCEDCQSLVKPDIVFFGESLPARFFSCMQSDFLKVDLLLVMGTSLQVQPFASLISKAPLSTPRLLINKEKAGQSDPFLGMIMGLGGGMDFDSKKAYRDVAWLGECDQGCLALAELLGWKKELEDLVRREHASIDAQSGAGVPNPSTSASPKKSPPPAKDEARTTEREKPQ
In words: Inhibition of recombinant N-terminal tagged human SIRT2 expressed in Escherichia coli at 100 uM using Fluor De Lys SIRT2 as substrate preincubated for 30 mins followed by substrate addition and measured after 1 hr in presence of NAD+ by fluorescence assay relative to control. To be noted: time 90.0 min. In a few lines:
as §1

In assay [5] the target is T1, NAD-dependent protein deacetylase sirtuin-1 (Homo sapiens). In words: Inhibition of recombinant N-terminal tagged human SIRT1 expressed in Escherichia coli at 300 uM using Fluor De Lys SIRT1 as substrate preincubated for 30 mins followed by substrate addition and measured after 1 hr in presence of NAD+ by fluorescence assay relative to control. The conditions noted are these: time 90.0 min. The procedure, abridged:
as §1

For assay [6], the target named is T2, NAD-dependent protein deacetylase sirtuin-2 (Homo sapiens). In words: Inhibition of recombinant N-terminal tagged human SIRT2 expressed in Escherichia coli at 300 uM using Fluor De Lys SIRT2 as substrate preincubated for 30 mins followed by substrate addition and measured after 1 hr in presence of NAD+ by fluorescence assay relative to control. To be noted: time 90.0 min. In a few lines:
as §1

The target in assay [7] is T3, NAD-dependent protein deacetylase sirtuin-3, mitochondrial (Homo sapiens) (UniProt Q9NTG7).
T3 sequence (whole entry): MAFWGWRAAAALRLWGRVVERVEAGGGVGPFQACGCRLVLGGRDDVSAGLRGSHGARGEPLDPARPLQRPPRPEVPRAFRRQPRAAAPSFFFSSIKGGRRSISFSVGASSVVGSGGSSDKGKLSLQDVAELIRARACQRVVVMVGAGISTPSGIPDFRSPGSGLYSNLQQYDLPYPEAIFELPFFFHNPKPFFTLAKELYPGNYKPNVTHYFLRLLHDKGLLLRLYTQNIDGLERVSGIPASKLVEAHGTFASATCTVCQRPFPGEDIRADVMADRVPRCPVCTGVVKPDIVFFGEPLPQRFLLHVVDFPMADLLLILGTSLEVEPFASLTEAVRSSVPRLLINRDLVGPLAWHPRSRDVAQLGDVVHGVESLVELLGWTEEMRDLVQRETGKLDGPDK
Briefly: Inhibition of recombinant N-terminal tagged human SIRT3 (102 to 399 residues) expressed in Escherichia coli at 300 uM using Fluor De Lys SIRT2 as substrate preincubated for 30 mins followed by substrate addition and measured after 1 hr in presence of NAD+ by fluorescence assay relative to control. The conditions noted are these: time 90.0 min. The procedure, abridged:
as §1

Where only a bound is given, the exact number is not on record here.

Regarding `CC(C)N1CCN(C(=O)c2cccc(Oc3ccccc3)c2)CC1`, the inhibition in assay [1] was 48.1%. The IC50 with MCF7 [2] was found to be 465 µM; with MCF7 [3], 321 µM.
In the case of `CC(=O)c1ccc(NC(=O)c2cccc(Oc3ccccc3)c2)cc1`, the inhibition in assay [4] turned out to be 11.1%.
Take `O=C(Nc1ccc2ccccc2c1)c1cccc(Oc2ncccn2)c1`: the results for the inhibition in assay [1] and in assay [4] were 36.1% and 17.1%, respectively.
As to `ON=C(c1cccc(Oc2ccccc2)c1)N1CCc2ccccc2C1`, the inhibition in assay [1] came out at 47.2%; in assay [4], 51.6%. The results for the IC50 in the assay with MCF7 [2] and in the assay on MCF7 [3] were 41.1 µM and 33.1 µM, respectively.
The matching figures for `O=C(c1cccc(Oc2ccccc2)c1)N1CCc2ccccc2C1`: 56.5%, 10.8%, 159 µM and 147 µM.
For the molecule `NC(=O)c1ccc(NC(=O)c2ccc(Oc3ccccc3)cc2)cc1`, in assay [1], the inhibition is 46%. Further, the IC50 is 524 µM with MCF7 [2] and 356 µM in the assay with MCF7 [3].
As to `Cc1ccc(Oc2cccc(C(=O)N[C@@H](C)c3ccccc3)c2)nn1`, the inhibition in assay [5] was determined as 31.4%; in assay [6], 42.5%; in assay [7], 18.2%. Besides, the IC50 is 328 µM in the assay on MCF7 [2] and > 1000 µM in the assay with MCF7 [3].
For `Cc1ccc(C(=O)Nc2ccc(S(=O)(=O)O)c3cc(S(=O)(=O)O)cc(S(=O)(=O)O)c23)cc1NC(=O)c1cccc(NC(=O)Nc2cccc(C(=O)Nc3cc(C(=O)Nc4ccc(S(=O)(=O)O)c5cc(S(=O)(=O)O)cc(S(=O)(=O)O)c45)ccc3C)c2)c1`, the inhibition in assay [4] turned out to be 98.4%.
Regarding `CC(=O)c1ccc(NC(=O)c2ccc(Oc3ccccc3)cc2)cc1`, in assay [1], the inhibition was 36.1%.
In the case of `O=C(c1ccc(Oc2ccccc2)cc1)N1CCc2ccccc2C1`, in assay [1], the inhibition stood at 21.5%.
